Lmaj promast: reduces viability of Leishmania major promastigotes | inhibition, % at 10 µM | AID 1063 | resazurin fluorescence viability | hit rate 9% among 200,000; in the data active = inhibition above about 50%;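 also: promastigotes grown with compound for 44 hours at 28 °C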
SKKanGAS inh: blocks kanamycin growth of S. pyogenes SKKanGAS strain. BacTiter-Glo, 6 h. hit rate 1.3% among 300,000. inhibition, % at 7.5 µM. AID 1662;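 active = mean replicate score, as percent of positive control median, at least 50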;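 also: strain carries kanamycin resistance gene driven by streptokinase promoter and grows in 40 µg/ml kanamycin; loss of luminescence reflects streptokinase promoter inhibition or plain growth inhibition; 0% = median of DMSO wells and 100% = positive control at its reference dose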
CSC inhib: blocks cancer stem cells. cancer stem cell-like cells viability, luminescence. inhibition, % at 7.5 µM. hit rate 1.1% among 300,000. AID 2717; in the data active = inhibition above about 75%; tested in HMLE shEcad cells
Mdm2-MdmX inh: disrupts the human Mdm2-MdmX interaction; O15151+Q00987; SaOS-2 split-luciferase Mdm2/MdmX complementation, luminescence; inhibition, % at 8 µM; hit rate 3% among 330,000; AID 485346;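 active = inhibition of at least 50% at 8 µM in the primary screen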
Target sequence (O15151 whole entry, looked up): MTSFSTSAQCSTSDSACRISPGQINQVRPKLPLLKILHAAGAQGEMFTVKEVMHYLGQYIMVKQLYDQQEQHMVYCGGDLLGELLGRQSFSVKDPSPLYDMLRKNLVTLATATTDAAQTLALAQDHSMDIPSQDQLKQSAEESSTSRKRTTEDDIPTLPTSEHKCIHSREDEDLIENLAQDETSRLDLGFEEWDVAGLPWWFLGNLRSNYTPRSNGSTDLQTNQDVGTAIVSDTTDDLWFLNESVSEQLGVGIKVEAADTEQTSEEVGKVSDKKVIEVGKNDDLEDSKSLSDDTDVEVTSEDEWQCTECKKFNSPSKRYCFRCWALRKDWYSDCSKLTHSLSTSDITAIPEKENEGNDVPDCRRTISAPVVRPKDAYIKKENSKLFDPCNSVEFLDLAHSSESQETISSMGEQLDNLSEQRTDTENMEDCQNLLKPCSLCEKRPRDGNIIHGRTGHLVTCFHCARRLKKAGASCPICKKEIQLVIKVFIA
Target sequence (Q00987 whole entry, looked up): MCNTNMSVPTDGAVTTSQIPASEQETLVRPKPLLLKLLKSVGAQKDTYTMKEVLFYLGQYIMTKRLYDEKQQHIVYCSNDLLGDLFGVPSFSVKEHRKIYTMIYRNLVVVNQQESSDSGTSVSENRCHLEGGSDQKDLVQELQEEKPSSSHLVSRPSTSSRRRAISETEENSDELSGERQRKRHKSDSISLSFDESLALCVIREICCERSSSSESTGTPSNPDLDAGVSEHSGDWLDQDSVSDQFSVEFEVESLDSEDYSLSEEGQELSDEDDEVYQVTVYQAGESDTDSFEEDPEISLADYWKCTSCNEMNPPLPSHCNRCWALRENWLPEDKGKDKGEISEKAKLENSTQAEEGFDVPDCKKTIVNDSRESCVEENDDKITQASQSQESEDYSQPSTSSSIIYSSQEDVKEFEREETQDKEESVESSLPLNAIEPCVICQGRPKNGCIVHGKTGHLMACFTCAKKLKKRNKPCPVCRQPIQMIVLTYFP
Beta cell apopt: blocks beta cell apoptosis; INS-1E cytokine-induced death, ATP luminescence, 48 h; percent of positive-control rescue, neutral wells zero; protection from apoptosis, % (concentration not given with the values); hit rate 0.8% among 300,000; AID 435005;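 active = Every replicate reaches about 75%, or at least half do and their mean reaches it too, limit read from the data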;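 also: 0% = cytokine-treated negative control wells and 100% = positive control rescue; higher means more ATP so stronger rescue from cytokine killing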
T cruzi repl: T. cruzi replication inhibition; inhibition, % (concentration not given with the values); AID 1885; hit rate 1.4% among 300,000; T. cruzi beta-gal in NIH3T3, luminescence, 90 h;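 active = mean inhibition across valid replicates above about 55%, limit read from the data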;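 also: signal also drops with host cell toxicity which is not excluded here; 0% = plate median of DMSO wells and 100% = zero luminescence signal; higher percent means less beta-gal luminescence so fewer parasites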
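Incubation – ≥90 h infection period, 3 h prior cell attachment · System – NIH/3T3 fibroblasts plus reporter T. cruzi · Doses – compound pinned at 50 nL/well, DMSO · Read-out basis – percent inhibition of parasite-derived β-gal signal · Signal – luminescent β-galactosidase signal after 60 min lysis · Also added – 5000 T. cruzi trypomastigotes/well · Medium – Low-serum DMEM with 2% FBS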
Starred values were filed as active, the others as inactive. Most compounds without a hit are left out; they make up all but 9.4% or so of the library.

Results for Cc1ccc2nc(N(CCN(C)C)C(=O)c3ccc4c(c3)OCCO4)sc2c1 ?
SKKanGAS inh: 8.5; CSC inhib: -4.1; Mdm2-MdmX inh: 7.5; Beta cell apopt: -5.2; T cruzi repl: 71.7*

Results for C/C(=N\NC(=O)c1cccc(N/N=C(\C)c2cc(O)ccc2O)c1)c1cc(O)ccc1O ?
Lmaj promast: 4.5; SKKanGAS inh: 10.9; CSC inhib: 37.1; Mdm2-MdmX inh: 20.2; Beta cell apopt: 0.6; T cruzi repl: -48.8

What do the screens show for `C[n+]1ccc(CC2C(=[N+]([O-])[O-])C=Nc3ncnn32)cc1` (stereo unspecified)?
Lmaj promast: -6.7

What do the screens show for `O=C(Cc1ccc([N+](=O)[O-])cc1)Nc1ccc2c(c1)C(=O)NC2=O`?
Lmaj promast: -5.0; SKKanGAS inh: -4.1; CSC inhib: 8.2; Mdm2-MdmX inh: 14.9; Beta cell apopt: 0.8; T cruzi repl: -9.0

How did CCNc1nc(NCC)n2c(SC(C(=O)Nc3cc(C)ccc3OC)c3ccccc3)nnc2n1 (stereo unspecified) do in these assays?
Lmaj promast: 88.7*; SKKanGAS inh: 2.0; CSC inhib: -0.6; Mdm2-MdmX inh: 19.0; Beta cell apopt: 4.7; T cruzi repl: 10.6

Results for O=C(NC(=S)NCCN1CCOCC1)c1ccc(Cl)cc1 ?
Lmaj promast: -2.1; SKKanGAS inh: -8.4; CSC inhib: -9.1; Mdm2-MdmX inh: -3.7; Beta cell apopt: -6.2; T cruzi repl: -11.5

How did COc1cccc(N=C2C(=O)N3CCCc4cccc2c43)c1 do in these assays?
Lmaj promast: 25.9; SKKanGAS inh: 5.9; CSC inhib: -10.1; Mdm2-MdmX inh: 4.8; Beta cell apopt: 2.1; T cruzi repl: 5.1

What do the screens show for `O=C(Nc1cc(S(=O)(=O)N2CCOCC2)ccc1Cl)c1ccc(=O)[nH]c1`?
Mdm2-MdmX inh: 24.1

What do the screens show for `COc1cc(NC(=O)c2cc3nc(-c4ccccc4)cc(-c4ccccc4)n3n2)cc(OC)c1OC`?
Lmaj promast: -1.4; SKKanGAS inh: 53.7*; CSC inhib: 10.0; Mdm2-MdmX inh: 27.5; Beta cell apopt: 30.1; T cruzi repl: 9.6

Results for Cc1nc(NS(=O)(=O)c2ccc(Cl)s2)c2c3c(sc2n1)CCCC3 ?
SKKanGAS inh: 63.0*; CSC inhib: 34.4; Mdm2-MdmX inh: 10.9; Beta cell apopt: 8.2; T cruzi repl: -1.5

Results for CNC(=S)N(Cc1cccs1)Cc1cc2cc(OC)c(OC)cc2[nH]c1=O ?
Lmaj promast: 61.9*; SKKanGAS inh: -9.2; CSC inhib: 10.3; Mdm2-MdmX inh: -9.1; Beta cell apopt: inconclusive; T cruzi repl: 6.1

Results for COc1cc(CNCCc2ccccc2F)ccc1OCC(=O)N1CCCCC1 ?
Lmaj promast: 31.9; SKKanGAS inh: 2.1; CSC inhib: 20.6; Mdm2-MdmX inh: 13.7; Beta cell apopt: -0.9; T cruzi repl: 61.8*

Results for O=C(c1ccccc1)C1CCN(C(=O)c2c(F)cccc2F)CC1 ?
SKKanGAS inh: 7.5; Mdm2-MdmX inh: -0.3; T cruzi repl: -6.3

How did COc1cc(/C=C/C(C)=O)cc(OC)c1OC do in these assays?
Lmaj promast: 41.9; SKKanGAS inh: 0.7; Mdm2-MdmX inh: -14.3; Beta cell apopt: -15.5; T cruzi repl: -8.4

How did O=C(Nc1nc2c(s1)CCCC2)c1ccc(S(=O)(=O)N2CCCc3ccccc32)cc1 do in these assays?
Lmaj promast: 98.5*; SKKanGAS inh: 13.4; CSC inhib: 4.5; Mdm2-MdmX inh: 49.1; Beta cell apopt: 43.8; T cruzi repl: 60.3*

How did Cc1ccc(C)c(-n2c(-c3ccc(Br)cc3)csc2=NC(=O)c2ccccc2F)c1 do in these assays?
SKKanGAS inh: -14.6; CSC inhib: 3.3; Mdm2-MdmX inh: -21.0; Beta cell apopt: 12.2; T cruzi repl: 63.6*

Results for COc1ccccc1CN1CCC(CNS(=O)(=O)c2cc(-c3cc(C)no3)ccc2OC)CC1 ?
SKKanGAS inh: 2.8; CSC inhib: 4.3; Mdm2-MdmX inh: 28.6; Beta cell apopt: -1.7; T cruzi repl: 22.6

How did N/C(Cc1ccccc1Sc1ccccc1)=N\O do in these assays?
Lmaj promast: 2.7; SKKanGAS inh: 4.0; CSC inhib: -7.4; Mdm2-MdmX inh: 15.3; Beta cell apopt: 0.0; T cruzi repl: -7.2

How did Cc1ccc(/C=C(/NC(=O)c2ccccc2)C(=O)NC(Cc2c[nH]c3ccccc23)C(=O)O)cc1 (stereo unspecified) do in these assays?
SKKanGAS inh: -0.2; CSC inhib: 4.1; Mdm2-MdmX inh: 4.3; T cruzi repl: -13.3
